The record followed here is PubChem BioAssay.

The inhibition is the relative decrease from the control value, in per cent.

SMILES strings stand for the structures. Activity calls are given as the source filed them.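 Rule for the calls, unless noted: active = NADPH fluorescence slope more negative than the mean of all samples by about 3 SD, 99.7% confidence; inactive = the rest.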

Assay [1] can be described thus: inhibitors of TNFa-induced NFkB p65 translocation, primary screen, imaging, HUVEC, MLSMR starter and 10KST1 sets (AID 438;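 active = inhibition above 20% together with a positive visual image hit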;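 note: compound added about 3h40 before a 20 min TNFalpha stimulation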;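 for inhibition: signal is the nuclear over cytoplasmic p65 intensity ratio per well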). Conditions: HUVEC TNFa-induced p65 nuclear translocation; cell count: measured here: nuclei count (cytotoxicity indicator), at 2.08 µM; inhibition: at 2 µM, stronger effect = higher value, 0% TNFa-plus-vehicle, 100% no-TNFa wells.
A short description of assay [2]: inhibitors of mutant huntingtin aggregation, primary screen, imaging, exon1htt(103Q)mCFP cells, high-content imaging (AID 483;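 active = visual image review flags a hit and inhibition of aggregation exceeds 20%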;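 note: compound exposure lasted 3 days before fixation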;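 for nuclei count: percent of the per-plate median nuclei count of sample wells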). The following applies: exon1htt(103Q)mCFP cell line, aggregate imaging, at 2 µM; inhibition of aggregation: stronger effect = higher value; nuclei count: measured here: cell count, toxicity.
A short description of assay [3]: inhibitors of E-selectin induction by TNFa, primary screen, imaging, HUVEC, immunofluorescence, MLSMR starter and 10KST1 sets (AID 487;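 active = visually confirmed hit in the image check and inhibition above 20%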;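 for inhibition: signal is fraction of cell area covered by stained E-selectin grains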;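 for nuclei count: 100% = median nuclei count of all wells on the same plate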). Conditions: HUVEC TNFalpha-induced E-selectin immunofluorescence imaging, at 2 µM; inhibition: stronger effect = higher value; nuclei count: measured here: cell number, toxicity.
The target of assay [4] is Voltage-gated potassium channel subunit beta-2 (Rattus norvegicus) (UniProt P62483). Put plainly: KvBeta enzyme negative modulators, primary screen, biochemical, NADPH fluorescence (AID 622;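 active = fluorescence slope higher than the sample average by over 3 SD, cut at about -0.22 in these data, passing the limit was not always enough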;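 note: slope of raw intensity against log time taken from 70 to 1610 s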). The following applies: recombinant KvBeta, 4-cyanobenzaldehyde reduction, at 10 µM, stronger effect = higher value.
Assay [5] shares this target. Put plainly: KvBeta positive modulators, primary screen, biochemical, NADPH fluorescence (AID 623).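 Note: fluorescence intensity change per second fitted from 20 to 320 s.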 Conditions: Recombinant KvBeta, NADPH fluorescence decrease slope, 10 min; at 10 µM; stronger effect = lower value.
Assay [6] concerns the target Muscarinic acetylcholine receptor M4 (Homo sapiens) (UniProt P08173). Put plainly: compounds altering M4/GIRK thallium flux, either direction, primary screen, M4 allosteric agonist project, cell-based, HEK293 M4/GIRK, BTC-AM (AID 625;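 active = fluorescence slope after compound addition differing from the mean of all tested samples at 99.7% confidence, mostly higher but some lower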;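 note: thallium influx through GIRK channels coupled to M4 in HEK293 cells with BTC-AM dye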). Conditions: at 10 µM, actives lie on both sides. The essentials: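 Material: HEK293 cells with M4 receptor and GIRK channels; Times: cells overnight at 37 °C, BTC-AM loading 1 h, reads 2 min total; Technique: kinetic BTC-AM fluorescence sampled at 1 Hz, 10 s pre-addition baseline; Read-out basis: slope over 15–24 s of trace normalized to starting intensity; Controls: carbachol positive, DMSO negative.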

Assay [7] is described as follows: inhibitors of Sendai virus-induced IRF3 signaling, primary screen, TLR/RLR signaling modifier project, cell-based, Sendai virus stimulus, luciferase, 10K MLSCN set (AID 602276;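 active = inhibition at or above 50% at 10 µM; inactive = inhibition below 50%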;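 note: firefly luciferase from ISG56 promoter only with Renilla not read in this screen; 0% = Sendai virus plus DMSO and 100% = medium plus DMSO without virus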). Conditions: HEK293 RL24 IRF3 luciferase reporter, at 10 µM, stronger effect = higher value. (In general: A reporter such as luciferase makes a cellular process visible.)
Assay [8] is described as follows: inhibitors of poly I:C-induced TLR3 signaling, primary screen, cell-based, poly I:C stimulus, luciferase, 10K MLSCN set (AID 602277;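 active = inhibition of the reporter signal at or above 50%; inactive = inhibition below 50%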). Conditions: HEK293-TLR3 RL24 IRF3 luciferase reporter, at 10 µM, stronger effect = higher value.

Sequence of Muscarinic acetylcholine receptor M4 (Homo sapiens) (P08173 whole entry, looked up): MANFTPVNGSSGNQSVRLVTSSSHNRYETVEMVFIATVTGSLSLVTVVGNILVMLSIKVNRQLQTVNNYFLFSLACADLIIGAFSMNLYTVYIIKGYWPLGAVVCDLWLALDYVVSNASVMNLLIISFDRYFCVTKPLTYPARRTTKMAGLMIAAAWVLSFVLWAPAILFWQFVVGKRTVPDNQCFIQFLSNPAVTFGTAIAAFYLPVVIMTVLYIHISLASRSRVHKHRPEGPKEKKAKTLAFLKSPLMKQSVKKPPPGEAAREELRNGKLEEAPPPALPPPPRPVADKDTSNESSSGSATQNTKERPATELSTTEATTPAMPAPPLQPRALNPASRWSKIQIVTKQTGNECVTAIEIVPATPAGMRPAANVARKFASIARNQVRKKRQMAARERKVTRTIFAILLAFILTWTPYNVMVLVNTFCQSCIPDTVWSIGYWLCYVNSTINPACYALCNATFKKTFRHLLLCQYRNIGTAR
Sequence of Voltage-gated potassium channel subunit beta-2 (Rattus norvegicus) (P62483 whole entry, looked up): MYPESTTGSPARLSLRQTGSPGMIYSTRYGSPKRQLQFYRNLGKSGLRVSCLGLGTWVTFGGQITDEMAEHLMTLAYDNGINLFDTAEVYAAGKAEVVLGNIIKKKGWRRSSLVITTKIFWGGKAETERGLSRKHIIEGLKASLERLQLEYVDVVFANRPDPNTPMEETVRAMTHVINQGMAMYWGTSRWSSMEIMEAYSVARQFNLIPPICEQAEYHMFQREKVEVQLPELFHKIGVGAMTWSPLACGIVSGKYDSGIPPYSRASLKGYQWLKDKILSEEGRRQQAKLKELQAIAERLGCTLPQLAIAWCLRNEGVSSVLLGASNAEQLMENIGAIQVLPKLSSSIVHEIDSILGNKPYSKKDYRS

For the molecule `Cc1cc2c(cc(C(=O)NCc3cccnc3)n2Cc2ccc(Cl)cc2)o1`, in assay [1], the cell count came to 672. For the same molecule, the inhibition in assay [1] was -16.6% (inactive); in assay [3] it was -91.9% (inactive); in assay [7], 12.1% (inactive); in assay [8], 14.8% (inactive). Also, the inhibition of aggregation in assay [2] is -46.1% (inactive). Further, the figures for the nuclei count in assay [2] and in assay [3] were 127% and 99.8%, respectively. Moreover, the fluorescence slope was -0.49 (inactive) in assay [4] and 0.00518 (inactive) in assay [6]. Moreover, in assay [5], the NADPH fluorescence slope was -2.7e-06 (inactive).
For `Cc1cccc(N2CCN(C(=O)c3ccc(NS(=O)(=O)c4c(C)noc4C)cc3)CC2)c1C`, the cell count in assay [1] was 334. The inhibition in assay [1] is 5.4% (inactive); in assay [3], -283% (inactive); in assay [7] it was -6.14% (inactive); in assay [8], -0.151% (inactive). Further, the inhibition of aggregation in assay [2] is -23.1% (inactive). Further, the nuclei count in assay [2] was determined as 97.7%; in assay [3], 84.9%. Moreover, the fluorescence slope in assay [4] is -0.545 (inactive); in assay [6], 0.00603 (inactive). Further, in assay [5], the NADPH fluorescence slope was -7.3e-05 (inactive).
With `CCOC(=O)N1CCN(c2cc3[nH]c(=S)[nH]c3cc2F)CC1`, in assay [1], the cell count is 792. Besides, the inhibition in assay [1] is 0% (inactive); in assay [3] it was -135% (inactive); in assay [7], 17.8% (inactive); in assay [8] it was 20.8% (inactive). For the same molecule, the inhibition of aggregation in assay [2] was -5.7% (inactive). Moreover, the nuclei count in assay [2] amounted to 104%; in assay [3] it was 136%. Also, the fluorescence slope is -0.525 (inactive) in assay [4] and 0.00501 (inactive) in assay [6]. In assay [5], the NADPH fluorescence slope was -2.4e-05 (inactive).
For `N#CC1=C(N)n2c(s/c(=C\c3ccco3)c2=O)=C(C#N)C1c1ccco1` (centres undefined), the cell count in assay [1] worked out at 422. Also, the inhibition is -2.2% (inactive) in assay [1], -34.4% (inactive) in assay [3], 19.5% (inactive) in assay [7] and 38% (inactive) in assay [8]. Also, in assay [2], the inhibition of aggregation is 8.3% (inactive). Besides, the nuclei count in assay [2] is 106%; in assay [3] it was 116%. In addition, the fluorescence slope is -0.565 (inactive) in assay [4] and 0.00353 (inactive) in assay [6]. The NADPH fluorescence slope in assay [5] is -3.6e-05 (inactive).
In the case of `O=C(NCCO)c1scc2c1OCCO2`, the cell count in assay [1] turned out to be 572. For the same molecule, the inhibition in assay [1] is -12.8% (inactive); in assay [3], -15.2% (inactive); in assay [7], 16.6% (inactive); in assay [8], 19.5% (inactive). In addition, in assay [2], the inhibition of aggregation was 7.6% (inactive). The nuclei count in assay [2] came to 97.2%; in assay [3], 104%. Besides, the fluorescence slope is -0.327 (inactive) in assay [4] and 0.00603 (inactive) in assay [6]. Besides, in assay [5], the NADPH fluorescence slope was 6.5e-05 (inactive).
With `CN(C)c1nc(N)nc(CSc2nnnn2-c2cccc3ccccc23)n1`, the cell count in assay [1] was found to be 627. The inhibition in assay [1] was -10.4% (inactive); in assay [3], -69.3% (inactive); in assay [7], 18.6% (inactive); in assay [8], 14.8% (inactive). Further, the inhibition of aggregation in assay [2] was 27.3% (inactive). In addition, the nuclei count turned out to be 71.9% in assay [2] and 103% in assay [3]. Moreover, the fluorescence slope in assay [4] is -0.463 (inactive); in assay [6] it was 0.00537 (inactive). Moreover, the NADPH fluorescence slope in assay [5] is -3.9e-05 (inactive).
`CC(C(=O)N1CCOCC1)N1c2cccc3cccc(c23)S1(=O)=O` (centres undefined): the cell count in assay [1] is 341. Besides, the inhibition in assay [1] is -13.3% (inactive); in assay [3], -31.4% (inactive); in assay [7], 17.3% (inactive); in assay [8], 20.6% (inactive). Further, the inhibition of aggregation in assay [2] is 8.6% (inactive). For the same molecule, the nuclei count in assay [2] came out at 109%; in assay [3], 102%. Further, the results for the fluorescence slope in assay [4] and in assay [6] were -0.548 (inactive) and 0.00313 (inactive), respectively. Further, the NADPH fluorescence slope in assay [5] is -2.9e-05 (inactive).
On to `CCOC(=O)N1CCC(O)(c2cc(C)c(C)cc2C)CC1`, for which the cell count in assay [1] turned out to be 494. The inhibition is -1.1% (inactive) in assay [1], -16% (inactive) in assay [3], 16.2% (inactive) in assay [7] and -0.7% (inactive) in assay [8]. For the same molecule, the inhibition of aggregation in assay [2] is -15.6% (inactive). Besides, the figures for the nuclei count in assay [2] and in assay [3] were 93% and 112%, respectively. The fluorescence slope in assay [4] was -0.316 (inactive); in assay [6], 0.00607 (inactive). Also, the NADPH fluorescence slope in assay [5] was -2.5e-05 (inactive).
With `COC(=O)C(C)Oc1ccc2c3c(c(=O)oc2c1)CCCCC3` (centres undefined), in assay [1], the cell count amounted to 648. Besides, the inhibition was -7.8% (inactive) in assay [1], -170% (inactive) in assay [3], 9.54% (inactive) in assay [7] and 12.4% (inactive) in assay [8]. In addition, the inhibition of aggregation in assay [2] was -24.4% (inactive). Also, the nuclei count in assay [2] was found to be 106%; in assay [3], 103%. The fluorescence slope in assay [4] is -0.496 (inactive); in assay [6], 0.00349 (inactive). In addition, the NADPH fluorescence slope in assay [5] was -1.7e-05 (inactive).
Regarding `Cc1onc(-c2c(Cl)cccc2Cl)c1C(=O)NCCN1CCOCC1`, the cell count in assay [1] stood at 548. Further, the inhibition in assay [1] was 5.1% (inactive); in assay [3] it was -48.2% (inactive); in assay [7] it was 21.3% (inactive); in assay [8], 16.3% (inactive). For the same molecule, the inhibition of aggregation in assay [2] is -1.4% (inactive). For the same molecule, the nuclei count in assay [2] was found to be 98.9%; in assay [3], 108%. The values for the fluorescence slope in assay [4] and in assay [6] were -0.471 (inactive) and 0.00527 (inactive), respectively. Besides, the NADPH fluorescence slope in assay [5] was 3e-06 (inactive).
In the case of `CCCSC1=C(C#N)C(c2ccccc2OCC)CC(=O)N1` (centres undefined), the cell count in assay [1] is 443. Further, the inhibition in assay [1] is 0.5% (inactive); in assay [3], 9.8% (inactive); in assay [7] it was 17.2% (inactive); in assay [8], 17.7% (inactive). The inhibition of aggregation in assay [2] was 0.2% (inactive). In addition, the values for the nuclei count in assay [2] and in assay [3] were 111% and 95%, respectively. The figures for the fluorescence slope in assay [4] and in assay [6] were -0.454 (inactive) and 0.00486 (inactive), respectively. In addition, the NADPH fluorescence slope in assay [5] is -2.4e-05 (inactive).
On to `O=C(Nc1nncs1)c1ccccc1NS(=O)(=O)c1cccs1`, for which the cell count in assay [1] stood at 326. The inhibition in assay [1] was 21.9% (inactive); in assay [3], -44.6% (inactive); in assay [7], -6.81% (inactive); in assay [8] it was -4.84% (inactive). Further, the inhibition of aggregation in assay [2] was 5.1% (inactive). Moreover, the nuclei count is 111% in assay [2] and 108% in assay [3]. Besides, the fluorescence slope is -0.0751 (inactive) in assay [4] and 0.00575 (inactive) in assay [6]. For the same molecule, the NADPH fluorescence slope in assay [5] was -1.1e-05 (inactive).
As to `CC(C(=O)NCc1cccnc1)N1C(=O)c2ccccc2C1=O` (centres undefined), in assay [1], the cell count came to 783. For the same molecule, the inhibition in assay [1] was 5.5% (inactive); in assay [3], -39.6% (inactive); in assay [7] it was -0.398% (inactive); in assay [8], 10.3% (inactive). In assay [2], the inhibition of aggregation is 3.6% (inactive). Also, the nuclei count in assay [2] turned out to be 105%; in assay [3], 132%. In addition, the fluorescence slope in assay [4] is -0.607 (inactive); in assay [6], 0.00555 (inactive). Moreover, the NADPH fluorescence slope in assay [5] was 1.7e-05 (inactive).
For `Cc1ccc(S(=O)(=O)NCCCNC(=O)N2CCOCC2)cc1`, in assay [1], the cell count stood at 769. Besides, the inhibition in assay [1] is -4.3% (inactive); in assay [3], -103% (inactive); in assay [7], 17.8% (inactive); in assay [8], 16.7% (inactive). In addition, in assay [2], the inhibition of aggregation is 1.3% (inactive). Also, the nuclei count was 104% in assay [2] and 129% in assay [3]. Besides, the fluorescence slope is -0.461 (inactive) in assay [4] and 0.00502 (inactive) in assay [6]. In addition, the NADPH fluorescence slope in assay [5] is -4.9e-05 (inactive).
